Compounds with a hit are over-represented: about 2.9% of the library has one in this group of screens.
NS3 helicase inh: blocks Hepatitis C virus NS3 helicase unwinding. NS3 helicase DNA unwinding, Cy5 molecular beacon fluorescence. inhibition, % at 10.9 µM. 0.56% of 290,000 active;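 active = inhibition above the mean of all tested compounds plus 3 SD, set per campaign, cut at about 35% in these data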
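Material: hepatitis C virus NS3 helicase domain fragment enzyme; measured by: Cy5 fluorescence, 0 and 60 min reads; control set: DMSO and thioflavine S; incubation: 60 min unwinding reaction at 25 °C after ATP addition; read-out basis: % inhibition from 60/0 min fluorescence ratio, DMSO 0%, thioflavine S 100%; repeats: singlicate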
APOBEC3G inh: APOBEC3G (human) deaminase inhibition | Q9HC16 | recombinant A3G, ssDNA deamination FAM/TAMRA fluorescence | inhibition, % at 20 µM | 0.28% of 330,000 active | AID 493012;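 active = inhibition of at least 40% at 20 µM, with no more than 30% in the related APOBEC3A deaminase screen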
PRMT1 FP inh: blocks human protein arginine methyltransferase 1; Q99873; recombinant PRMT1, activity-based probe fluorescence polarization; inhibition, % at 2.79 µM; 1.3% of 370,000 active;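 active = inhibition above about 21% made by adding two undisclosed values, limit read from the data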
Target sequence (Q99873 whole entry, looked up): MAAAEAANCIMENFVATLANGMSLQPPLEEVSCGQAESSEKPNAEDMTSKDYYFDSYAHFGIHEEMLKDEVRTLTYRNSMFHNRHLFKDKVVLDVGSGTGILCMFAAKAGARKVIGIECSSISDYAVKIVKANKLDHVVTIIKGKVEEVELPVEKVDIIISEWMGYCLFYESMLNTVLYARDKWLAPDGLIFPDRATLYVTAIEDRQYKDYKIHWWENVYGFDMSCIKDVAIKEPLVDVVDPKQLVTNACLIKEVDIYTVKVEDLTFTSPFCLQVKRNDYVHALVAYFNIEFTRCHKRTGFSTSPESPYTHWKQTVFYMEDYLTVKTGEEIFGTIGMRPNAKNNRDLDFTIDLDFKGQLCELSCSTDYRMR
APOBEC3A inh: human APOBEC3A DNA deaminase inhibition. AID 493011. 0.41% of 330,000 active. inhibition, % at 20 µM. recombinant A3A, FAM/TAMRA ssDNA deamination fluorescence;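 active = at least 40% inhibition at 20 µM here, with at most 30% in a related deaminase screen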
Target sequence (P31941 whole entry, looked up): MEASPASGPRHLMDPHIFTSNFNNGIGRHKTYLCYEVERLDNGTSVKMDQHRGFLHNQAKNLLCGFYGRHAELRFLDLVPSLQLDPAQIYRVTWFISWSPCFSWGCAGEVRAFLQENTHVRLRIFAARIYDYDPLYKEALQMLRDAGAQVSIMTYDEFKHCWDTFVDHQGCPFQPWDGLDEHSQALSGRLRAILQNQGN
core dimer inh: blocks dimerization of HCV core protein; TR-FRET GST/Flag-core106 dimerization, 1536-well; inhibition, % at 5 µM; 0.33% of 300,000 active; AID 1899;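 active = inhibition above the mean of all tested compounds plus 3 SD, set per screening campaign, cut at about 45% in these data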
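System: GST-tagged and Flag-tagged HCV core protein residues 1-106 / Input: core106 proteins, GST 13.5 nM and Flag 17 nM / Buffer or medium: KF-containing HEPES buffer, pH 7.45, DTT, CHAPS, BSA / Probe or stimulus: Eu-anti-GST and XL665-anti-Flag labelled anti-tag antibodies / Schedule: 4 h, 22.5 °C incubation / Technique: TR-FRET 671 and 617 nm emission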
ABHD5 PLIN5 PPI: blocks binding of human ABHD5 to perilipin-5 | Split G. princeps luciferase complementation, luminescence, 4 h | inhibition, % at 4 µM | 0.78% of 360,000 active;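 active = inhibition above the mean inhibition across every tested compound plus 3 SD, cut at about 22% in these data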
Numbers stand for hits; - = inactive; . = no result shown.

SMILES	NS3 helicase inh	APOBEC3G inh	PRMT1 FP inh	APOBEC3A inh	core dimer inh	ABHD5 PLIN5 PPI
O=C(Nc1nnc(C2CC2)s1)C1Cc2ccccc2CN1C(=O)c1ccco1 (stereo not drawn)	-	-	-	-	54.3	-
Cc1ccc(-c2nc3ccccc3s2)cc1NC(=S)NC(=O)/C=C/c1ccco1	-	-	-	-	51.7	-
COc1ccc(CCNC(=O)Nc2cccs2)c(OC)c1	-	-	23	-	-	-
CCOc1ccc(CCN2C(=S)N([C@@H](Cc3ccc(O)cc3)CN3CCC[C@@H]3CN3C(=S)NC[C@@H]3CC(C)C)C[C@@H]2Cc2ccc(O)cc2)cc1	.	.	-	.	.	33.6
CC(=O)NC(Cc1ccccc1)C(=O)N1CCN(C(=O)c2ccco2)CC1 (stereo not drawn)	-	-	.	-	-	-
COc1ccc(C(=O)Nc2cccc(/C=C(\CCC(=O)O)c3nc4ccccc4s3)c2)cc1	-	-	-	-	64	-
COC(=O)c1cc2c(c3c4cc(C)ccc4n(S(=O)(=O)c4cccc(C)c4)c13)C(=O)N(Cc1ccc(N(C)C)cc1)C2	.	.	-	.	.	.
O=c1[nH]c2ccccc2c(O)c1O	-	-	75	-	-	98
Cc1ccc(/C=C(\CCC(=O)O)c2nc3ccccc3s2)cc1[N+](=O)[O-]	-	-	-	-	-	-
Cc1ccc(C(=O)/C=C/C(=O)c2ccc(C)cc2)cc1	-	-	-	-	-	23.0
Cc1cc(SCC(=O)c2cccc([N+](=O)[O-])c2)nc(=O)[nH]1	-	.	.	.	70.5	-
Nc1sc2c(c1C(=O)NC1CCS(=O)(=O)C1)CCCC2 (stereo not drawn)	-	-	23	-	-	-
O=C(NCc1cccnc1)c1ccc(COc2cccc3ccccc23)o1	-	-	-	-	61	-
O=C(/C=C/c1ccco1)NC(=S)Nc1cccc(-c2nc3ccccc3s2)c1	-	-	-	-	51.9	-
Cc1ccc(C(=O)C(NC(=O)c2ccco2)Nc2sc3c(c2C(N)=O)CCCC3)cc1 (stereo not drawn)	-	-	.	-	65.5	.
CCOC(=O)c1c(-c2ccc(F)cc2)csc1NC(=O)C1CC=CCC1C(=O)O (stereo not drawn)	-	-	-	-	-	-
N#CC1=C(N)Oc2cc(N)ccc2C1c1ccc(F)cc1F (stereo not drawn)	-	-	24	-	-	-
CCOC(=O)c1sc(NC(=S)NC(=O)C2CCCC2)cc1C	-	-	-	-	46.5	-
CC[C@]12c3[nH]c4cc(-c5ccco5)ccc4c3CCN1C(=O)[C@@H](CC(=O)NC/C=C(\C)CCC=C(C)C)C[C@@H]2C(=O)N1CCN(C(=O)C2CC2)CC1	.	-	23.2	-	.	-
CC(=O)c1cccc(OCc2cc(C(=O)NCc3nc(C)c(C)s3)no2)c1	-	-	-	-	-	-
Cc1ncccc1C(=O)N1CCCC(CNC(=O)C2(c3ccc(Cl)cc3)CC2)C1 (stereo not drawn)	-	-	-	-	-	-
CCOC(=O)c1ccc(NC(=O)Cn2ncc(Cl)c(Cl)c2=O)cc1	-	-	25	-	-	-
O=C(Nc1nnc(C2CC2)s1)C1Cc2ccccc2CN1S(=O)(=O)c1cccs1 (stereo not drawn)	-	-	-	-	66.8	-
CCOc1cc(N2CCOCC2)c(OCC)cc1NC(=O)c1ccc(OC)c(S(=O)(=O)N2CCOCC2)c1	.	-	-	-	.	-
COC(=O)[C@]12C[C@H](CC(=O)NCc3ccc(OC)c(OC)c3)C(=O)N(Cc3cccc4ccccc34)C1=C[C@H](C(C)(C)C)O[C@@H]2C	.	.	-	.	.	.
SMILES	NS3 helicase inh	APOBEC3G inh	PRMT1 FP inh	APOBEC3A inh	core dimer inh	ABHD5 PLIN5 PPI
Cc1ccc2c(c1)N(C(=O)CSc1nncn1C)C(C)(C)c1ssc(=S)c1-2	-	-	29.2	-	-	-
C=CCn1c(SCC(=O)c2ccc(CNC(C)=O)o2)nc2scc(C3CC3)c2c1=O	-	-	-	-	48.4	-
COC1(OC)C(/C=C/c2ccc(C)cc2)C(C#N)(C#N)C1(OC)OC (stereo not drawn)	-	-	-	-	-	22.0
COc1ccc(CC(=O)Nc2nc(OCC(F)(F)F)cnc2-c2ccc(Cl)cc2Cl)cc1	.	.	-	.	.	-
Cc1cccc(N2CCN(S(=O)(=O)c3ccc4c(c3)C(C)(C)C(=O)N4C)CC2)c1C	-	-	-	-	47	-
O=C(Nc1ccc2c(c1)OCO2)c1cc2ncc(Br)cn2n1	-	.	-	.	.	-
CC(=O)Nc1ccc(SCC(=O)Nc2oc(C)c3c(C)n[nH]c(=O)c23)cc1	.	-	27.2	-	-	-
CC1CCC(NS(=O)(=O)c2ccc(Cl)s2)CC1 (stereo not drawn)	.	-	-	-	.	-
CCOC(=O)C1CC(CN2C(=O)c3ccccc3C2=O)OC1=O (stereo not drawn)	.	.	-	.	.	-
CCOc1cc(C2CC(=O)N3CN(C4CCCCC4)CSC3=C2C#N)ccc1O (stereo not drawn)	-	-	32.4	-	-	-
CC(C)(C)c1cc[n+](-c2[nH]c(=O)sc2/C=N/NC([S-])=Nc2ccccc2)cc1	-	-	116.2	-	-	-
CCOc1cc(N2CCOCC2)c(OCC)cc1NC(=O)c1cc(S(=O)(=O)N2CCOCC2)ccc1Cl	.	-	-	-	.	-
Oc1ccc(N=Cc2ccc(OCc3ccccc3)cc2)cc1	-	-	35.9	-	-	-
Cc1ccc(-c2nn(-c3ccccc3)cc2/C=N/NC(=O)c2ccc(Br)o2)cc1	-	-	-	-	49	-
Nc1ncnc2c1ncn2C1OCC(O)C1O (stereo not drawn)	.	.	.	.	.	-
Cc1cccc2sc(N(CCCN(C)C)C(=O)c3nc4ccccc4s3)nc12	-	-	-	-	-	-
O=C(Cn1nnc(-c2ccccc2F)n1)Nc1ccc(Cl)c(Cl)c1	.	.	-	.	.	.
O=Cc1ccc(-c2nc3ccccc3s2)o1	-	-	-	-	-	-
c1ccc(Nc2ncnc3sc4c(c23)CCC4)cc1	-	-	-	-	-	-

Bioassay records deposited in PubChem BioAssay by several laboratories.
